Laboratory results taken from publication PMC6233868 (Journal of nuclear medicine : official publication, Society …, 2016).
Entries after “also recorded” stand apart in the source; their conditions may differ. Where two headings read alike, the source gives them in different places.

Experiments:
hNIS [1] = molecular target: T1, hNIS (Homo sapiens, UniProt Q92911); format: cell-based
T1 sequence (Q92911 1-643): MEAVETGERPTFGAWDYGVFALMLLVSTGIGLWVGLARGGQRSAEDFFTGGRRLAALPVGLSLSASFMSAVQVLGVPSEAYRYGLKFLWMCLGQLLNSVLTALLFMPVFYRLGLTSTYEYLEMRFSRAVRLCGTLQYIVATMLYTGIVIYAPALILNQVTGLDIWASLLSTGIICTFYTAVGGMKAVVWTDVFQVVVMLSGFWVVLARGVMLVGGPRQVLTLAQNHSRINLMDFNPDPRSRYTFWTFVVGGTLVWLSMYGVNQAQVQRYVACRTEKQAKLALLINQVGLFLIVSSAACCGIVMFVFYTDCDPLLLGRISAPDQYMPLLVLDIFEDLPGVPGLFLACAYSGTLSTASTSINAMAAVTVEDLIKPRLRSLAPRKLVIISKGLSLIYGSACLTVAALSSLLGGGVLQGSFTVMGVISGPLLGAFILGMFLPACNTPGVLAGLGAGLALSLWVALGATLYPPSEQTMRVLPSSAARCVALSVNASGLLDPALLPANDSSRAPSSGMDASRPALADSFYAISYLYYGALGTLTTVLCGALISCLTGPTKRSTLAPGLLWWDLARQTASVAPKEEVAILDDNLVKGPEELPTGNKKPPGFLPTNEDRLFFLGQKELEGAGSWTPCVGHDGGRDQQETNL

hNIS [2] = molecular target: T1, hNIS; format: cell-based; remark: listed apart in the source
HCT116 cells = assay: [18F]SO3F- uptake in hNIS-negative parental HCT116 cells; format: cell-based, human; settings: presence or absence of NaClO4
[3] = stability of formulated tracer; format: physicochemical
[4] = PET/CT imaging biodistribution in Balb/c mice; format: in vivo, mouse
In short: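 Female Balb/c mice (4-8 weeks) received NaClO4 (250 mg/kg i.p. in 0.9% NaCl) or an equal volume of saline 1 h before scanning. Dynamic PET ran for 2 h from <1 min after radiotracer injection, followed by CT. Data were corrected and binned into 5 min then 30 min frames. Manual ROIs were drawn at a 10% max-count threshold and reported as %ID (whole body minus tail) and %ID/g.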

[5] = ex vivo biodistribution in Balb/c mice; design: species or system mouse; settings: 2.25 h post-injection
In short: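 Female Balb/c mice (4-8 weeks) were pretreated 1 h before the radiotracer with NaClO4 (250 mg/kg i.p. in 0.9% NaCl) or with a saline sham. After the 2 h PET scan, mice were culled by cervical dislocation at 2.25 h post-injection. Thyroid was dissected under a microscope. Tissues were weighed and gamma-counted, giving %ID/g; n = 3, SD.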

[6] = human serum stability by TLC
hNIS [7] = molecular target: T1, hNIS; format: cell-based; settings: read-out: IC50, inhibition of [18F]SO3F- uptake; HCT116-C19 cells
mouse thyroid = settings: in vivo; cited from earlier work
NIS = settings: read-out: IC50 for inhibition of [124I]I- uptake; cited from earlier work
[8] = read-out: IC50, inhibition of [99mTc]TcO4- uptake via hNIS
[9] = read-out: IC50, inhibition of anion uptake via hNIS
[10] = normal mice, PET time-activity curves

Q: With `I` [I^-, iodide] as the molecule, how does the IC50 (hNIS [1]; [8]) read?
A: The IC50 was 2700 to 4700 nM.

Q: What about the IC50 (hNIS [1]; [9]) of the same molecule?
A: Its IC50 is greater than 2700 nM.

Q: Which IC50 (hNIS [1]; [8]) does the source give for `F[B-](F)(F)F` [BF4^-, tetrafluoroborate] here?
A: Its IC50 is 290 to 4500 nM.

Q: With `O=S(=O)(O)F` [[^18F]SO3F^-] [[^18F]Fluorosulfate] as the molecule, how does the “uptake of radiotracer in HCT116-C19 cells” value (hNIS [2]) read?
A: The value was “Specific, blockable hNIS-mediated uptake; also recorded: Significant uptake”.

Q: And the “uptake of radiotracer in HCT116-C19 cells with NaClO4” value (hNIS [2])?
A: The value was “blocked”.

Q: And the “uptake of radiotracer in parental HCT116 cells” value (HCT116 cells)?
A: The value was “No uptake; also recorded: absent”.

Q: What about the RCP after standing ([3]; formulated tracer, room temperature, 4 h, IC and TLC) of the same molecule?
A: Its RCP after standing is greater than 95%.

Q: And the “RCP under acidic conditions” value ([3]; pH 3.0, 4 h)?
A: Its value is “similarly constant”.

Q: What about the “bone %ID/g relative to that in thyroid” value ([4]; 30 min) of the same molecule?
A: The value was less than 1%.

Q: And the “time of maximum thyroid uptake” value ([4]; PET, normal mice)?
A: The value was 30 min.

Q: And the “salivary gland uptake (PET)” value ([4]; normal mice, 30 min)?
A: The value was 32 ± 9 %ID/g.

Q: What about the “thyroid uptake (PET)” value ([4]; normal mice, 30 min) of the same molecule?
A: Its value is 563 ± 140 %ID/g.

Q: What about the “bone uptake (PET)” value ([4]; normal mice, 60 min) of the same molecule?
A: Its value is 3 ± 1 %ID/g.

Q: What about the “stomach uptake (PET)” value ([4]; normal mice, 90 min) of the same molecule?
A: The value was 68 ± 21 %ID/g.

Q: And the “time at which stomach uptake reaches a plateau” value [4, 10]?
A: The value was “around 90 min”.

Q: And the “time at which thyroid and salivary gland uptake reaches a plateau” value [4, 10]?
A: Its value is 30 to 45 min.

Q: What about the “bladder radioactivity (ex vivo)” value [5] of the same molecule?
A: Its value is 15 ± 14 %ID/g.

Q: What about the “bone uptake (ex vivo)” value [5] of the same molecule?
A: The value was 17 ± 3 %ID/g.

Q: What about the “bone uptake (ex vivo) with perchlorate” value ([5]; mice administered NaClO4) of the same molecule?
A: Its value is “not blocked”.

Q: What about the “salivary gland uptake (ex vivo) with NaClO4” value ([5]; mice administered NaClO4) of the same molecule?
A: Its value is 2.6 ± 1.7 %ID/g.

Q: What about the “stomach uptake (ex vivo) with NaClO4” value ([5]; mice administered NaClO4) of the same molecule?
A: The value was 3.0 ± 1.7 %ID/g.

Q: What about the “thyroid uptake (ex vivo) with NaClO4” value ([5]; mice administered NaClO4) of the same molecule?
A: The value was 4.3 ± 4.6 %ID/g.

Q: What about the “salivary gland uptake (ex vivo)” value ([5]; without NaClO4) of the same molecule?
A: Its value is 18 ± 4 %ID/g.

Q: And the “stomach uptake (ex vivo)” value ([5]; without NaClO4)?
A: Its value is 59 ± 10 %ID/g.

Q: And the “thyroid uptake (ex vivo)” value ([5]; without NaClO4)?
A: The value was 144 ± 71 %ID/g.

Q: And the “RCP after incubation with human serum” value ([6]; 4 h, TLC of supernatant after ethanol protein precipitation)?
A: Its value is greater than 95%.

Q: And the “radioactivity associated with the protein pellet” value ([6]; human serum, ethanol precipitation)?
A: Its value is “no significant radioactivity”.

Q: With `O=S(=O)(O)F` [SO3F^-, fluorosulfate] as the molecule, how does the IC50 (hNIS [1]; [8]) read?
A: Its IC50 is 550 to 560 nM.

Q: And the IC50 (hNIS [1]; [9])?
A: Its IC50 is 560 nM.

Q: And the IC50 (hNIS [7])?
A: The IC50 was 1600 nM.

Q: What about the “inhibition of radioiodide uptake in mouse thyroid” value (mouse thyroid) of the same molecule?
A: Its value is “inhibit radioiodide uptake”.

Q: Which IC50 (NIS) does the source give for `[O-][Cl+3]([O-])([O-])O` [ClO4^-, perchlorate] here?
A: The IC50 was 100 nM.

Q: Which IC50 (hNIS [1]; [8]) does the source give for `[O]=[Tc](=[O])(=[O])[OH]` [TcO4^-, pertechnetate] here?
A: Its IC50 is 70 nM.
